# Compounds with a hit are over-represented: about 2.5% of the library has one in this group of screens.
# Rce1 inhib – inhibitors of yeast Ras-converting enzyme; Q03530; yeast membranes, quenched prenylated peptide cleavage fluorescence; hit rate 0.27% among 290,000; calls only;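 active = fall in fluorescence gain of 50% or more versus controls, with final raw signal at or below 3038400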
# UCH37 inh – human UCH37 deubiquitinating enzyme inhibition; inhibition, % (no concentration beside the values); AID 588478; purified proteasome/UCH37, Ub-AMC cleavage fluorescence; Q9Y5K5; hit rate 0.33% among 330,000;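 active = mean inhibition over replicate wells above about 20%, limit read from the data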
#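 Assay system: Proteasome-bound UCH37. Buffer or medium: pH 7.4 Tris-HCl (50 mM) with ovalbumin, ATP-MgCl2, DTT. Incubation: 30 min preincubation with enzyme, 25 min cleavage at room temperature. Measured by: fluorescence, ex 355 nm, em 460 nm. Read-out basis: percent inhibition. Control set: wells without proteasome as full block, compound-free enzyme plus substrate as uninhibited.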
# MEKK3 PB1 HTS – modulators (inhibitors or enhancers) of MEK5 binding to human MEKK3 PB1 domain; bead-based flow cytometry, Alexa488-MEK5 binding to MEKK3; actives lie on both sides; 0 = blocked by unlabeled MEK5, 100 = vehicle; binding response (% of control), % at 10 µM; hit rate 1.4% among 290,000; AID 1529;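 active = binding response more than 3 SD above or below the average of its plate-row segment, actives on both sides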;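 note: Alexa488 bead fluorescence after subtracting the streptavidin-only scavenger bead signal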
# Target sequence (Q99759 whole entry, looked up, the tested form may be a part): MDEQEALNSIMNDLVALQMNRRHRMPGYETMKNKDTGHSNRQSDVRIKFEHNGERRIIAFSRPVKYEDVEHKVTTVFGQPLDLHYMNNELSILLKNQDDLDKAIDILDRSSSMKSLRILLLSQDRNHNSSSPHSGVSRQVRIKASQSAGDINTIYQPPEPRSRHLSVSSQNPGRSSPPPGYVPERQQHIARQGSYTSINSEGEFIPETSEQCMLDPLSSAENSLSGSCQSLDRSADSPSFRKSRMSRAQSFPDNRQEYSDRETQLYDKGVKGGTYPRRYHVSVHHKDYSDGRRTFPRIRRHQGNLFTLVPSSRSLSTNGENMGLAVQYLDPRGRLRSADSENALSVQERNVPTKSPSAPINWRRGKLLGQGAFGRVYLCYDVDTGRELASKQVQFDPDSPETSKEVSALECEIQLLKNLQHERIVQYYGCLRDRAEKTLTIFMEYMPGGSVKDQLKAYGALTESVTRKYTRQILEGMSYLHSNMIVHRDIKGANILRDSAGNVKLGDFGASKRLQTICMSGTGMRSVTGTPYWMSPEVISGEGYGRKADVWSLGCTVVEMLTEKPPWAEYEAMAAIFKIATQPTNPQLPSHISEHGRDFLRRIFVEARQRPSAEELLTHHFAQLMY
# MEKK2wt PB1 HTS – raises or lowers MEK5 binding to wildtype human MEKK2 PB1 domain | binding response (% of control), % at 10 µM | Q9Y2U5 | bead flow cytometry, Alexa488-MEK5 binding to MEKK2 WT; actives lie on both sides | hit rate 1.1% among 290,000; in the data active = binding response below about 67% or above about 130%
# MEKK2 mut-MEK5 – signal of MEK5 binding to mutant human MEKK2 PB1 domain | bead flow cytometry, Alexa488-MEK5 binding to MEKK2 mutant | hit rate 0.35% among 290,000 | percent response, % at 10 µM | AID 1530; in the data active = percent response above about 24%, passing the limit was not always enough
# T cell modulator – T cell immune modulators affecting CD8 T cell-vesicle binding | 2C CD8+ T cell-vesicle binding, flow cytometry; stronger effect = lower value | response (vesicle binding), % at 7 µM | hit rate 0.068% among 330,000;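 active = response, share of CD8 T cells binding vesicles, and their 90th percentile fluorescence all below set limits, cut at about 80% in these data, passing the limit was not always enough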;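 note: values below 100% mean blocked vesicle binding to the CD8+ T cells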
#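 Material: 2C TCR transgenic mouse naive CD8+ T cells, MACS-purified. Also added: QL9-charged Drosophila Ld/ICAM-1/B7-1 vesicles. Timing: binding 1.5 h at 37 °C. Measured by: high-throughput flow cytometry with anti-B7-1 and anti-CD8 staining. Read-out: percent CD8+ FL2 mean versus row control. Controls: Unloaded micro-vesicles (low), QL9 vesicles with 0.7% DMSO (high).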
# Hits are given with their value; - = inactive; . = not tested or not shown; + = active, no number; [ ] = remark or other dose.
SMILES,Rce1 inhib,UCH37 inh,MEKK3 PB1 HTS,MEKK2wt PB1 HTS,MEKK2 mut-MEK5,T cell modulator
Cc1ccnc(NN=Cc2ccccc2)n1,.,-,.,.,.,.
N#CC(C#N)=C1C=C2C=C(N3CCCCCC3)CCC2CC1 (stereo not drawn),.,-,-,-,-,.
O=C1C(Cl)=C(NCc2cccnc2)C(=O)c2ccccc21,-,25,-,-,-,-
COC(=O)C1=CN(CC2CCCO2)C=C(C(=O)OC)C1c1cccc(O)c1 (stereo not drawn),+,-,-,-,-,-
CCCS(=O)(=O)c1nc(S(=O)(=O)c2ccc(C)cc2)c(N2CCOCC2)s1,-,-,-,-,-,-
CCOC(=O)c1ccccc1OCc1cc(C=Nn2cncn2)ccc1OC,.,-,.,.,.,.
O=C(NN=Cc1cccc(Oc2ccc([N+](=O)[O-])cc2[N+](=O)[O-])c1)c1cncc(Br)c1,.,-,.,.,.,.
Cc1c(N=C/C=C2/N(C)c3ccccc3C2(C)C)c(=O)n(-c2ccccc2)n1C,-,-,-,-5.0,-,-
CC1(c2ccncc2)Nc2ccccc2-c2nc3ccccc3n21 (stereo not drawn),+,-,-,-,-,-
Cc1cc[n+](CC(=O)c2ccc3c(c2)OCCO3)cc1,-,24,-,-,-,-
O=C(NN=Cc1ccc(N2CCOCC2)s1)c1ccccc1Cl,.,-,.,.,.,.
CCOc1ccc(C=NNC(=O)c2c(-c3ccccc3)noc2C)cc1,.,-,.,.,.,.
Cc1ccc(S(=O)(=O)N2CCCCC2)cc1,-,-,-,-,-,-
CC(=O)N1N=C2/C(=C/c3ccccc3)CCCC2C1c1ccccc1 (stereo not drawn),-,-,-,-,-,71
COc1ccc(N=Nc2cc(C)ccc2O)cc1,-,-,-,-,-,-
COc1cccc(SCc2noc(C(=O)NCCN(C)C)c2C(=O)NCCN(C)C)c1,-,32.0,-,-,-,-
COc1ccc(-c2nc3ncccc3o2)cc1NC(=O)c1ccco1,+,-,-,-,-,-
O=[N+]([O-])c1cc(Cl)ccc1N1CCCC1,-,-,-,-,-,-
CC(=O)Nc1ccc(S(=O)(=O)Nc2cccc(-c3nc4ccccc4o3)c2)cc1,+,-,-,-,-,-
O=[N+]([O-])c1cccc(S(=O)(=O)c2ccc(NCCO)c([N+](=O)[O-])c2)c1,-,32,-,-,-,-
Cc1cc2ncn(N=Cc3cccnc3)c2cc1C,.,-,.,.,.,.
COc1cc(C(=O)NN=Cc2sc(=O)n(-c3ccccc3)c2Cl)cc(OC)c1OC,.,-,.,.,.,.
C=CCN1C(=O)[C@H]2CCC=C[C@H]2[C@@H]1c1cccc(C)c1,.,24,.,.,.,.
COc1ccc(C(CC(=O)O)NC(=O)c2ccco2)cc1 (stereo not drawn),-,-,-,-,-,-
Cc1c(C)n(C)c2ccc(C(=O)NCCCN3CCCC3)cc12,-,-,-,142,-,-
SMILES,Rce1 inhib,UCH37 inh,MEKK3 PB1 HTS,MEKK2wt PB1 HTS,MEKK2 mut-MEK5,T cell modulator
CC(=NNC(=O)c1c(Cl)cnn1C)c1ccc(NC(=O)c2ccc(Br)o2)cc1,.,-,.,.,.,.
CCC(=NN=C1SC(C)C(=O)N1Cc1ccco1)c1ccccc1 (stereo not drawn),.,-,.,.,.,.
Cc1ncc([N+](=O)[O-])n1Cc1cccc(F)c1,-,.,-,-,-,72
CCS(=O)(=O)CCn1c([N+](=O)[O-])cnc1C,-,-,-,-9.0,-,-
COc1cccc(-c2noc(Cn3nc(C)c([N+](=O)[O-])c3C)n2)c1,-,24,-,-,-,-
COc1ccc(C=NNC(=O)c2ccc(CN3C(=O)c4cccc5cccc3c45)cc2)cc1O,.,-,.,.,.,.
O=C(CN(C1CCCCC1)C1CCCCC1)N1CCc2ccccc2C1,+,-,-,-,-,-
Nc1nnc(-c2ccncc2)s1,+,-,-,-,-,-
CCCCOc1ccc(C2OC34CCCCC3C(C#N)(C#N)C2(C#N)C(=N)O4)cc1 (stereo not drawn),-,.,-,-,-,-
COc1ccccc1-c1nnc2sc(-c3ccc(N(C)C)cc3)nn12,+,-,-,-,-,-
COc1ccc(C=NNC(=O)Cn2ccnc2C)cc1OC,.,-,.,.,.,.
CCOc1ccc(Br)cc1/C(C)=N\NC1=NCCN1,-,.,-,-,-,-
c1cncc(-c2cn(C[C@H]3CC[C@@H]([C@@H]4CC[C@H](Cn5cc(-c6cccnc6)nn5)O4)O3)nn2)c1,-,25,-,-,-,-
CCn1cc(C=NNC(=O)c2ccc(C#N)cc2F)c2ccccc21,.,-,.,.,.,.
COC(=O)c1ccc(NC(=O)CSc2nncn2-c2ccccn2)cc1,-,-,0.0[inhibitor],-11.0[inhibitor],-,-
COc1ccc(NC(=O)c2cn3c(nc4ccccc43)c(C#N)c2C)cc1,+,-,-,-,-,-
O=C(NN=C1c2ccccc2-c2ccccc21)c1ccccc1,-,-,.,.,.,-
Cc1cc(-c2ccccc2)nc(NN=Cc2ccco2)n1,.,-,.,.,.,.
O=C(COC(=O)c1ccc(S(=O)(=O)N2CCCC2)cc1)NCc1ccccc1,+,-,-,-,-,-
COc1ccccc1N(CC(=O)N1CCCC1)S(=O)(=O)c1ccc(C)cc1,-,.,-,-,-,-
CSc1cccc(NC(=O)CSc2ncccc2C(=O)Oc2cccc([N+](=O)[O-])c2)c1,-,-,-,-,-,-
Cc1cc(O)c2c(c1O)C(=O)[C@]13C(=C2O)C(=O)[C@@H]2[C@@H](O)[C@H]1[C@@H]1[C@H](O)[C@H]3C(=O)C3=C(O)c4c(O)cc(C)c(O)c4C(=O)[C@]312,.,20.9,.,.,.,-
S=C(NCc1ccco1)NN=Cc1ccc(Cl)cc1,.,-,.,.,.,.
CC(C)(C)c1ccc(NC(=O)COC(=O)c2ccc([N+](=O)[O-])s2)cc1,.,-,-,-,-,-
CCOC(=O)C1=C(COC(=O)c2ccc([N+](=O)[O-])o2)NC(=O)NC1C (stereo not drawn),.,21,.,.,.,-
SMILES,Rce1 inhib,UCH37 inh,MEKK3 PB1 HTS,MEKK2wt PB1 HTS,MEKK2 mut-MEK5,T cell modulator
Cc1cc(N2CCOCC2)n2cc(-c3ccccc3)nc2n1,+,-,-,-,-,-
Cc1ccc(-c2csc3ncn(N=CN(C)C)c(=O)c23)o1,.,-,.,.,.,.
CC(=O)c1c(C)[nH]c(C(=O)OCc2ccc(Br)cc2)c1C,+,-,-,-,-,-
Cc1ccc(C(=O)N2N=C(c3ccccc3O)CC2c2ccccc2)cc1 (stereo not drawn),+,-,-,-,-,-
COc1cc(C=Nn2nnnc2N)ccc1OC(C)C,.,-,.,.,.,.
CN(C)CCCN(C(=O)c1ccc(S(=O)(=O)N(C)C)cc1)c1nc2cc3c(cc2s1)OCO3,.,-,-,-,-,-
Cc1cccc2cc(C=NNc3ccc(C(=O)O)cc3)c(Cl)nc12,.,-,.,.,.,.
O=C(CCC(=O)Nc1ccc(Cl)cc1Cl)NN=Cc1ccc([N+](=O)[O-])o1,.,-,.,.,.,.
O=C(CN(C1CCCCC1)S(=O)(=O)c1ccccc1)N1CCCC1,-,-,-,-,-,-
Nc1nc2ccccc2nc1N,-,-,-,-,-,-
O=C(O)CSCC(=O)Nc1ccc(-c2nc3ccccc3s2)cc1,+,.,-,-,-,-
COc1ccc2[nH]c(=O)c(CN(C(=O)c3cccnc3)c3ccc(C)cc3C)cc2c1,-,-,-,-3.0,-,-
CCN1CCN(c2cc(C)c3cc(NC(=S)NCc4cccs4)ccc3n2)CC1,-,-,-,-,-,-

# Source: PubChem BioAssay (several laboratories)
